High-throughput results as filed in PubChem BioAssay.
Hits are enriched below; roughly 4.1% of the tested compounds scored in any of these assays.
CHOP UPR activ – activators of apoptotic arm of unfolded protein response (CHOP); CHO-CHOP luciferase reporter, UPR activation, luminescence; percent of tunicamycin response over DMSO baseline; activation, % at 10 µM; hit rate 0.34% among 330,000; AID 449763;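 active = at 10 µM dose, activation of 40% or more, normalized to positive control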;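 also: 100% = tunicamycin at 10 µg/mL and 0% = DMSO alone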
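System: CHO-CHOP luciferase reporter cell line; amount: 500 cells/well; buffer or medium: F12 medium containing 10% fetal bovine serum; incubation: 6 h compound exposure at 37 °C after overnight seeding; measured by: luciferase luminescence after 10 min with Steady-Glo reagent; evaluation: % reporter activation, DMSO baseline versus tunicamycin full activation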
UPR XBP1 act – adaptive UPR (XBP1) activation. AID 463104. hit rate 0.33% among 330,000. activation, % at 20 µM. CHO-XBP1 luciferase reporter, IRE1-XBP1 UPR activation, luminescence; percent of tunicamycin response, DMSO as zero;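 active = versus positive control, 20 µM dose yields 30% or more activation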;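 also: 100% = tunicamycin at 10 µg/mL and 0% = DMSO only wells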
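Assay system: CHO-XBP1 luciferase reporter cells; Schedule: 6 h treatment, 37 °C; Detection: glow luminescence from Steady-Glo reagent; Benchmarks: high control tunicamycin 10 µg/mL final, low control DMSO vehicle only.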
Apaf1 inhib – blocks human Apaf-1 apoptosome activity. O14727. reconstituted apoptosome caspase-3 activity, DEVD-Rh110 fluorescence. inhibition, % at 20 µM. hit rate 0.71% among 330,000; active = inhibition of at least 40% at 20 µM;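 also: plate controls were DMSO wells for no effect and DEVD-CHO caspase inhibitor wells for full effect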
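Material: reconstituted apoptosome with Apaf-1, cytochrome c, caspase-9, procaspase-3, dATP / Buffer or medium: pH 7.5 Hepes buffer with CHAPS, BSA, DTT / Also added: cytochrome c with DEVD-Rh110 / Schedule: compound with Apaf-1, dATP, procaspase-3 30 min, then 50 min reaction, room temperature / Technique: rhodamine 110 fluorescence at Ex 480/Em 540 nm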
Mdm2-MdmX inh – disrupts the human Mdm2-MdmX interaction | O15151+Q00987 | SaOS-2 split-luciferase Mdm2/MdmX complementation, luminescence | inhibition, % at 8 µM | hit rate 3% among 330,000 | AID 485346;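 active = inhibition of at least 50% at 8 µM in the primary screen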
UBC13 polyUb – blocks human UBC13 polyubiquitin chain formation | P61088 | TR-FRET | inhibition, % at 20 µM | hit rate 0.47% among 330,000 | AID 485273; in the data active = inhibition above about 45%, passing the limit was not always enough
Mdm2 MdmX conf – human Mdm2/MdmX binding inhibition, confirmed. inhibition, % at 8 µM. luminescent assay. shares compounds with Mdm2-MdmX inh. AID 489028. hit rate 55% among 10,000; in the data active = inhibition above about 40%
Full FLuc ctr – counter-screen for Mdm2/MdmX inhibitors: full-length luciferase. inhibition, % at 8 µM. SaOS-2 full-length luciferase counterscreen, luminescence. shares compounds with Mdm2-MdmX inh. hit rate 77% among 6,200;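 active = mean inhibition at 8 µM reaching about 37%, which flags the compound as non-specific, limit read from the data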;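 also: p53-null SaOS-2 cells with luciferase driven by a doxycycline-inducible promoter; compound on cells about two nights before reading with doxycycline added after day one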
Numbers without * were called inactive.

For O=C(CSc1nc2ccccc2c(=O)n1-c1ccccc1)N1CCCc2ccccc21 the results were CHOP UPR activ 2, UPR XBP1 act 2, Apaf1 inhib 10, Mdm2-MdmX inh 6 and UBC13 polyUb 4.
For CCc1cc(C(=O)OC)c(NC(=O)CSc2nccn2C)s1 the results were CHOP UPR activ 1, UPR XBP1 act -2, Apaf1 inhib 0, Mdm2-MdmX inh 12 and UBC13 polyUb -4.
COc1ccc(-c2nnc3sc(-c4ccccn4)nn23)cc1 was read as CHOP UPR activ 2, UPR XBP1 act 4, Apaf1 inhib 27, Mdm2-MdmX inh -5 and UBC13 polyUb 0.
Screening COc1cc(SC)ccc1C(=O)Nc1ncc(C)s1 returned CHOP UPR activ -8, UPR XBP1 act -14, Apaf1 inhib 13, Mdm2-MdmX inh 71*, UBC13 polyUb 1, Mdm2 MdmX conf 56* and Full FLuc ctr 71*.
`CC1=NN(c2ccccc2)C(=O)/C1=C/c1ccc[nH]1` gave CHOP UPR activ 5, UPR XBP1 act 6, Apaf1 inhib -138, Mdm2-MdmX inh -8 and UBC13 polyUb -35.
`Fc1ccc(Nc2nc(N3CCOCC3)nc(N3CCOCC3)n2)cc1` gave CHOP UPR activ 2, UPR XBP1 act -2, Apaf1 inhib -6, Mdm2-MdmX inh 33 and UBC13 polyUb 1.
O=C(COC(=O)/C=C/C(=O)OCC(=O)NC12CC3CC(CC(C3)C1)C2)NC12CC3CC(CC(C3)C1)C2 was read as CHOP UPR activ 32, UPR XBP1 act 3, Apaf1 inhib 0, Mdm2-MdmX inh 94*, UBC13 polyUb 6, Mdm2 MdmX conf 40 and Full FLuc ctr 68*.
`CCOC(=O)c1[nH]c(C=O)c(C(=O)OCC)c1C` gave CHOP UPR activ 1, UPR XBP1 act 8, Apaf1 inhib -1, Mdm2-MdmX inh 65*, UBC13 polyUb 14, Mdm2 MdmX conf 59* and Full FLuc ctr 71*.
`COC(=O)CS(=O)(=O)c1nnc([C@H](Cc2ccccc2)NC(=O)OC(C)(C)C)o1` gave CHOP UPR activ -10, UPR XBP1 act -11, Apaf1 inhib 2, Mdm2-MdmX inh 84*, UBC13 polyUb 9, Mdm2 MdmX conf 56* and Full FLuc ctr 15.
`CCCCCCCCCC(=O)N[C@@H]1c2cc(OC)c(OC)cc2C[C@H]1OCc1ccccc1` gave CHOP UPR activ 1, UPR XBP1 act 1, Apaf1 inhib 22, Mdm2-MdmX inh 89*, Mdm2 MdmX conf 69* and Full FLuc ctr 36.
`O=C(CCl)N(C1CCCC1)C1CCS(=O)(=O)C1` (stereo unspecified) gave CHOP UPR activ 4, UPR XBP1 act 0, Apaf1 inhib 1, Mdm2-MdmX inh 87*, UBC13 polyUb -1, Mdm2 MdmX conf 72* and Full FLuc ctr 55*.
Screening COc1cc(/C=C2/CC/C(=C/c3ccc(O)c(OC)c3)C2=O)ccc1O returned CHOP UPR activ 0, UPR XBP1 act 3, Apaf1 inhib -3, Mdm2-MdmX inh 31 and UBC13 polyUb -58.
CNC(=O)c1ccccc1NC(=O)C1CC(=O)N(C(C)C)C1 (stereo unspecified) was read as CHOP UPR activ 2, UPR XBP1 act -3, Apaf1 inhib -3, Mdm2-MdmX inh 2 and UBC13 polyUb 10.
Screening Cc1ccc(/C(N)=N/OC(=O)c2ccc(C)cc2Cl)cc1 returned CHOP UPR activ 1, UPR XBP1 act -6, Apaf1 inhib 1, Mdm2-MdmX inh 74*, UBC13 polyUb 1, Mdm2 MdmX conf 77* and Full FLuc ctr active.
Screening Nc1ccccc1C(=O)N1O[C@@H]2C=C[C@H]1CC2 returned CHOP UPR activ 3, UPR XBP1 act 0, Apaf1 inhib 3 and Mdm2-MdmX inh 27.
N/C(Cn1cncn1)=N\OC(=O)c1ccc(Cl)cc1 was read as CHOP UPR activ -2, UPR XBP1 act 5, Apaf1 inhib -8, Mdm2-MdmX inh 51*, UBC13 polyUb -15 and Mdm2 MdmX conf -6.
